Assay results as given in ChEMBL document CHEMBL3526004, “Interaction of silymarin flavonolignans with organic anion-transporting polypeptides” (Drug Metab Dispos, 2013).

Key:
[1] = molecular target: T1, Solute carrier organic anion transporter family member 2B1 (Homo sapiens, UniProt O94956); assay: Inhibition of OATP2B1 (unknown origin) expressed in MDCK2 cells assessed as reduction of [3H]estrone-3-sulfate uptake at 10 uM after 3 mins by beta-counting; assay type: ADME, cell-based; conditions: mdck-ii, 0.05 h
T1 sequence (O94956 whole entry): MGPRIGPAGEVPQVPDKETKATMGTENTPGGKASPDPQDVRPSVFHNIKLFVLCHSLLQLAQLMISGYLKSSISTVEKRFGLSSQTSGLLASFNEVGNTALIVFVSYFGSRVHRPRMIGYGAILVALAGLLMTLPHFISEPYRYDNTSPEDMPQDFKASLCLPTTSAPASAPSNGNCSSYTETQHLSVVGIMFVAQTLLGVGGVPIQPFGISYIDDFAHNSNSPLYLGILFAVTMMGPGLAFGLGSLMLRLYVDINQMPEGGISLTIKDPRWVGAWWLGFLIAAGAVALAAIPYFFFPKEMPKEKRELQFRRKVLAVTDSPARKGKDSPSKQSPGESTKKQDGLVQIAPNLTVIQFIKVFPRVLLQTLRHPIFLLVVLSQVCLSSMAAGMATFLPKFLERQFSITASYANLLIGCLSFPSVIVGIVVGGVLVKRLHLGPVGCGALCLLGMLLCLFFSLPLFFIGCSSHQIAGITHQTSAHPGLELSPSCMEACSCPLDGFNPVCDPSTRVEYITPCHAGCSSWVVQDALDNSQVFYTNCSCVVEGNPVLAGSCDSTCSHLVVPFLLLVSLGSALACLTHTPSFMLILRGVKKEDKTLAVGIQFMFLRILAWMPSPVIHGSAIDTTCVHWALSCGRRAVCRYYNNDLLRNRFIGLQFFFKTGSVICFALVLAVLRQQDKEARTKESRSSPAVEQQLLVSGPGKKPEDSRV
Method in brief: (§1)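 Confluent cells were washed in PBS, then given 1 µM [3H]-E2 17G (OATP1B1, OATP1B3 HEK293) or 1 µM [3H]-E1S (OATP2B1 MDCKII) with 10 µM compound in HBSS pH 7.4 for 3 min at 37°C. Uptake into mock or parental cells was subtracted after protein normalization. Results are % vehicle, mean ± SD of at least three experiments in triplicate.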

[2] = molecular target: T2, Solute carrier organic anion transporter family member 1B1 (Homo sapiens, UniProt Q9Y6L6); assay: Inhibition of OATP1B1 (unknown origin) expressed in HEK293 cells assessed as reduction of [3H]estradiol-17beta-glucuronide uptake at 10 uM after 3 mins by beta-counting; assay type: ADME, cell-based; conditions: hek293, 0.05 h; method in brief: as §1
T2 sequence (Q9Y6L6 whole entry): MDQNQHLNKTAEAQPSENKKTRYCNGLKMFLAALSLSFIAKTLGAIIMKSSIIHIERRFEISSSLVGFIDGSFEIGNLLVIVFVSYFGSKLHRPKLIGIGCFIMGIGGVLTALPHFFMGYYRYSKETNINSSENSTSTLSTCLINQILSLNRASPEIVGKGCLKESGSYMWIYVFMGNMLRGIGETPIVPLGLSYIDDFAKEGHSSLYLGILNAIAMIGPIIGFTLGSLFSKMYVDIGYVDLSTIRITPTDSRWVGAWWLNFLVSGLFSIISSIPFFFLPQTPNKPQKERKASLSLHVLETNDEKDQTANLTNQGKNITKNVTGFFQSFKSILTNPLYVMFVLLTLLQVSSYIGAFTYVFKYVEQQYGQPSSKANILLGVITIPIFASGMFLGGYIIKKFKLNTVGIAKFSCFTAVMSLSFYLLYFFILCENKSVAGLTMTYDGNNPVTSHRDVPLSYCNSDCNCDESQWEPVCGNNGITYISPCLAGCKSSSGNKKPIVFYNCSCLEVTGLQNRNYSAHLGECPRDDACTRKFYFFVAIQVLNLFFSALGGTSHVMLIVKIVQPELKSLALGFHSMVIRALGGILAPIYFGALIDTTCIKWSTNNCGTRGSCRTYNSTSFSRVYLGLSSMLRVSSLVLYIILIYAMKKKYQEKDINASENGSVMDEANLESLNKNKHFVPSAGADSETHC

[3] = molecular target: T3, Solute carrier organic anion transporter family member 1B3 (Homo sapiens, UniProt Q9NPD5); assay: Inhibition of OATP1B3 (unknown origin) expressed in HEK293 cells assessed as reduction of [3H]estradiol-17beta-glucuronide uptake at 10 uM after 3 mins by beta-counting; assay type: ADME, cell-based; conditions: hek293, 0.05 h; method in brief: as §1
T3 sequence (Q9NPD5 whole entry): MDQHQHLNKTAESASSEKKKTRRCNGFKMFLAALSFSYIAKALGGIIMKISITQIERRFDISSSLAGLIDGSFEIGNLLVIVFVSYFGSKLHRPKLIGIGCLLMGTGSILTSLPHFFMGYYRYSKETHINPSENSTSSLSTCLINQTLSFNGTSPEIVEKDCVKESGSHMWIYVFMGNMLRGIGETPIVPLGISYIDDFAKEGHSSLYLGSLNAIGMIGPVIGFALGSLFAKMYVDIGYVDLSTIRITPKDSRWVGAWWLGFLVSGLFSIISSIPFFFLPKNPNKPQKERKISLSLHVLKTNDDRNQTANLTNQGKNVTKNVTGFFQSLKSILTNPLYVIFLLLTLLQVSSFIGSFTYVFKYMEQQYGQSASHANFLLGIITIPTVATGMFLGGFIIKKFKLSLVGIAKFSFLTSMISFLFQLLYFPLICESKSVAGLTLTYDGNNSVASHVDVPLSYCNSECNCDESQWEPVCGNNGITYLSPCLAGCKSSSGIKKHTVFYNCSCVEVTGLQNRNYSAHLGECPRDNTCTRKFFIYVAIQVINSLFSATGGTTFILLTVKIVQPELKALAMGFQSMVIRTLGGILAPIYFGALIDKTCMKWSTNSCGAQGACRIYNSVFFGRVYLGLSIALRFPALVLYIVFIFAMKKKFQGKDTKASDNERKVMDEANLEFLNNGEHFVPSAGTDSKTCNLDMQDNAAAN

[4] = molecular target: T2, Solute carrier organic anion transporter family member 1B1; assay: Inhibition of OATP1B1 (unknown origin) expressed in HEK293 cells assessed as reduction of [3H]estradiol-17beta-glucuronide uptake after 3 mins by beta-counting; assay type: ADME, cell-based
Method in brief: (§2)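 Transfected HEK293 (G418) or MDCKII (hygromycin B) cells were co-incubated with 0-100 µM compound and [3H]-E2 17G (1 µM, 0.25 µCi/ml; OATP1B1, OATP1B3) or [3H]-E1S (1 µM; OATP2B1) in HBSS pH 7.4, 3 min at 37°C. OATP-negative uptake was subtracted, and results expressed as % vehicle. Two experiments were run in duplicate. IC50 came from non-linear dose-response fits.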

[5] = molecular target: T3, Solute carrier organic anion transporter family member 1B3; assay: Inhibition of OATP1B3 (unknown origin) expressed in HEK293 cells assessed as reduction of [3H]estradiol-17beta-glucuronide uptake after 3 mins by beta-counting; assay type: ADME, cell-based; method in brief: as §2
[6] = molecular target: T1, Solute carrier organic anion transporter family member 2B1; assay: Inhibition of OATP2B1 (unknown origin) expressed in MDCK2 cells assessed as reduction of [3H]estrone-3-sulfate uptake after 3 mins by beta-counting; assay type: ADME, cell-based, MDCK-II; method in brief: as §2

| inhibition (INH) [1] | inhibition (INH) [2] | inhibition (INH) [3] | IC50 [4] | IC50 [5] | IC50 [6] | Structure (SMILES) |
| --- | --- | --- | --- | --- | --- | --- |
| Active | Active |  |  |  |  | COc1cc([C@H]2Oc3ccc([C@H]4Oc5cc(O)cc(O)c5C(=O)[C@@H]4O)cc3O[C@@H]2CO)ccc1O [ISOSILYBIN A] |
| Active | Active | Active |  |  |  | COc1cc([C@@H]2Oc3ccc([C@H]4Oc5cc(O)cc(O)c5C(=O)[C@@H]4O)cc3O[C@H]2CO)ccc1O [ISOSILYBIN B] |
| Active | Not Active |  | 9 µM | 36.4 µM | 3.6 µM | COc1cc(C2Oc3c(O)cc([C@H]4Oc5cc(O)cc(O)c5C(=O)[C@@H]4O)cc3C2CO)ccc1O (stereo not given in full) [SILICRISTIN] |
